From ChEMBL document CHEMBL2010740, “Synthesis and evaluation of 2-amido-3-carboxamide thiophene CB₂ receptor agonists for pain management” (Bioorg Med Chem Lett, 2012)
pIC50, pKi: −log10 of the molar value. Calls of active or inactive are those of the source.

Tests used:
[1] = biological target: T1, Cannabinoid receptor 2 (Homo sapiens, UniProt P34972); test: Displacement of [3H]CP-55940 from human recombinant CB2 receptor expressed in HEK293 cells after 90 mins; type: cell-based
Summary of the method: (§1)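 Competitive binding: [³H]CP-55,940 displaced from membranes of HEK 293 cells stably transfected with human or rat CB₂, or CHO cells stably transfected with human or rat CB₁. Reported as pKi. Determinations >2 (duplicate of duplicate).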

[2] = biological target: T2, Cannabinoid receptor 2 (Rattus norvegicus, UniProt Q9QZN9); test: Displacement of [3H]CP-55940 from rat recombinant CB2 receptor expressed in HEK293 cells after 90 mins; type: cell-based; summary of the method: as §1
T2 sequence (Q9QZN9 whole entry): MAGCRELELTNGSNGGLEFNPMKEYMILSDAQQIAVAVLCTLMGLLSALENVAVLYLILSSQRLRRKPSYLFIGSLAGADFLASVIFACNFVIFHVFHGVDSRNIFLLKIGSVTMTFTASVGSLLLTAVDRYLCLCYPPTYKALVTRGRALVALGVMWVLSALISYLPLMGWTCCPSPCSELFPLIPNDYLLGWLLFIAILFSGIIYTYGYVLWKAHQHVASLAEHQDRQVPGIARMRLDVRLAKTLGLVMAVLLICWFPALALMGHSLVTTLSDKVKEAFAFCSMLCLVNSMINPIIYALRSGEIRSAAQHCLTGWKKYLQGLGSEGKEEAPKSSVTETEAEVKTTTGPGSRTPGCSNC

[3] = biological target: T3, Cannabinoid receptor 1 (Homo sapiens, UniProt P21554); test: Displacement of [3H]CP-55940 from human recombinant CB1 receptor expressed in CHO cells after 90 mins; type: cell-based; summary of the method: as §1
[4] = biological target: T4, Cannabinoid receptor 1 (Rattus norvegicus, UniProt P20272); test: Displacement of [3H]CP-55940 from rat recombinant CB1 receptor expressed in CHO cells after 90 mins; type: cell-based; summary of the method: as §1
[5] = biological target: T1, Cannabinoid receptor 2; test: Agonist activity at human recombinant CB2 receptor expressed in HEK293 cells co-expressing chimeric Gaq/o protein by FLIPR assay; type: functional, cell-based
Summary of the method: (§2)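 FLIPR functional assay in HEK 293 cells stably co-expressing chimeric Gαq/o protein and the CB receptor. Net peak evoked response was compared with the peak response to CP-55,940.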

[6] = biological target: T2, Cannabinoid receptor 2; test: Agonist activity at rat recombinant CB2 receptor expressed in HEK293 cells co-expressing chimeric Gaq/o protein by FLIPR assay by FLIPR assay; type: functional, cell-based; summary of the method: as §2
[7] = biological target: T5, Cannabinoid receptor 2 (Rattus norvegicus) (UniProt Q9QZN9); test: Agonist activity at rat recombinant CB2 receptor expressed in HEK293 cells co-expressing chimeric Gaq/o protein by FLIPR assay by FLIPR assay relative to CP55940; type: functional, cell-based; summary of the method: as §2
T5 sequence (whole entry): T2 sequence (Q9QZN9 whole entry)

[8] = biological target: T1, Cannabinoid receptor 2; test: Agonist activity at human recombinant CB2 receptor expressed in HEK293 cells assessed as inhibition of forskolin-induced cAMP production after 20 mins by ELISA; type: functional, cell-based
Summary of the method: (§3)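 cAMP assay in HEK 293 cells stably expressing the relevant CB receptor, with a fixed concentration of forskolin. cAMP was quantified by ELISA. Activation is given as percent of the CP-55,940 control response.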

[9] = biological target: T2, Cannabinoid receptor 2; test: Agonist activity at rat recombinant CB2 receptor expressed in HEK293 cells assessed as inhibition of forskolin-induced cAMP production after 20 mins by ELISA; type: functional, cell-based; summary of the method: as §3
[10] = biological target: T5, Cannabinoid receptor 2 (Rattus norvegicus); test: Agonist activity at rat recombinant CB2 receptor expressed in HEK293 cells assessed as inhibition of forskolin-induced cAMP production after 20 mins by ELISA relative to CP55940; type: functional, cell-based; summary of the method: as §3
[11] = Plasma protein binding in human; type: ADME, cell-free; conditions: read-out: PPB (converted)
[12] = Plasma protein binding in rat; type: ADME, cell-free; conditions: read-out: PPB (converted)
[13] = Metabolic stability in rat microsomes assessed as compound remaining after 30 mins; type: ADME, Microsome; conditions: read-out: Stability
Summary of the method: (§4)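 Metabolic stability: compound incubated with human or rat liver microsomes. Percent parent remaining was measured after 30 min.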

[14] = Metabolic stability in human microsomes assessed as compound remaining after 30 mins; type: ADME, Microsome; conditions: read-out: Stability; summary of the method: as §4
[15] = Volume of distribution during terminal phase in rat at 3 umol/kg, iv; type: ADME, organism-based; conditions: in vivo, read-out: Vbeta
[16] = Plasma clearance in rat at 3 umol/kg, iv; type: ADME, organism-based
[17] = AUC in rat at 3 umol/kg, iv; type: ADME, organism-based; conditions: plasma
[18] = Half life in rat at 3 umol/kg, iv; type: ADME, organism-based; conditions: in vivo
[19] = Cmax in rat at 10 umol/kg, ip; type: ADME, organism-based; design: dose 10 umol/kg, route intraperitoneal; conditions: in vivo
[20] = Tmax in rat at 10 umol/kg, ip; type: ADME, organism-based; conditions: in vivo
[21] = AUC in rat at 10 umol/kg, ip; type: ADME, organism-based; conditions: plasma
[22] = Half life in rat at 10 umol/kg, ip; type: ADME, organism-based; conditions: in vivo
[23] = Oral bioavailability in rat at 10 umol/kg, ip; type: ADME, organism-based; conditions: in vivo, intraperitoneal
[24] = Cmax in rat at 10 umol/kg, po; type: ADME, organism-based; design: dose 10 umol/kg, route oral; conditions: in vivo
[25] = Tmax in rat at 10 umol/kg, po; type: ADME, organism-based; conditions: in vivo
[26] = AUC in rat at 10 umol/kg, po; type: ADME, organism-based; conditions: plasma
[27] = Half life in rat at 10 umol/kg, po; type: ADME, organism-based; conditions: in vivo
[28] = Oral bioavailability in rat at 10 umol/kg; type: ADME, organism-based; conditions: in vivo
[29] = system: Rattus norvegicus; test: Analgesic activity in rat spinal nerve ligation model of neuropathic pain assessed as […] at 3 umol/kg, ip administered 2 weeks post-surgery measured after 30 mins; type: functional; design: scale not given: the % may be the effect or the level left
Summary of the method: (§5)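 Rat spinal nerve ligation (Chung) neuropathic pain model. Dosing was intraperitoneal, two weeks after surgery and 30 min before testing. Read-out was mechanical allodynia (paw withdrawal threshold), given as a dose–response.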

[30] = system: Rattus norvegicus; test: Analgesic activity in rat spinal nerve ligation model of neuropathic pain assessed as […] at 10 umol/kg, ip administered 2 weeks post-surgery measured after 30 mins; type: functional; design: scale not given: the % may be the effect or the level left; summary of the method: as §5
[31] = system: Rattus norvegicus; test: Analgesic activity in rat spinal nerve ligation model of neuropathic pain assessed as […] at 30 umol/kg, ip administered 2 weeks post-surgery measured after 30 mins; type: functional; design: scale not given: the % may be the effect or the level left; summary of the method: as §5
[32] = system: Rattus norvegicus; test: Analgesic activity in rat chronic constriction injury model of neuropathic pain assessed as reduction in mechanical allodynia at 3 umol/kg, ip administered 2 weeks post-surgery measured after 30 mins; type: functional; design: scale not given: the % may be the effect or the level left
[33] = system: Rattus norvegicus; test: Analgesic activity in rat chronic constriction injury model of neuropathic pain assessed as reduction in mechanical allodynia at 10 umol/kg, ip administered 2 weeks post-surgery measured after 30 mins; type: functional; design: scale not given: the % may be the effect or the level left
[34] = system: Rattus norvegicus; test: Analgesic activity in rat chronic constriction injury model of neuropathic pain assessed as reduction in mechanical allodynia at 30 umol/kg, ip administered 2 weeks post-surgery measured after 30 mins; type: functional; design: scale not given: the % may be the effect or the level left
[35] = system: Rattus norvegicus; test: Analgesic activity in rat incision model of post-operative pain assessed as reduction in paw withdrawal latency at 3 umol/kg, ip administered 90 mins post-surgical incision measured after 30 mins; type: functional; design: scale not given: the % may be the effect or the level left
[36] = system: Rattus norvegicus; test: Analgesic activity in rat incision model of post-operative pain assessed as reduction in paw withdrawal latency at 10 umol/kg, ip administered 90 mins post-surgical incision measured after 30 mins; type: functional; design: scale not given: the % may be the effect or the level left
[37] = system: Rattus norvegicus; test: Analgesic activity in rat complete Freund's adjuvant model of chronic inflammatory pain assessed as latency in paw withdrawal at 30 umol/kg, po administered 48 hrs after CFA-challenge measured after 60 mins; type: functional
[38] = system: Rattus norvegicus; test: Analgesic activity in rat complete Freund's adjuvant model of chronic inflammatory pain assessed as latency in paw withdrawal at 100 umol/kg, po administered 48 hrs after CFA-challenge measured after 60 mins; type: functional
[39] = system: Rattus norvegicus; test: Analgesic activity in rat complete Freund's adjuvant model of chronic inflammatory pain assessed as reduction in thermal hyperalgesia at 3 umol/kg, ip administered 48 hrs after CFA-challenge measured after 60 mins; type: functional, organism-based
[40] = system: Rattus norvegicus; test: Analgesic activity in rat complete Freund's adjuvant model of chronic inflammatory pain assessed as reduction in thermal hyperalgesia at 10 umol/kg, ip administered 48 hrs after CFA-challenge measured after 60 mins; type: functional; design: scale not given: the % may be the effect or the level left
[41] = system: Rattus norvegicus; test: Analgesic activity in rat complete Freund's adjuvant model of chronic inflammatory pain assessed as reduction in thermal hyperalgesia at 10 umol/kg, ip; type: functional; design: scale not given: the % may be the effect or the level left
Summary of the method: (§6)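 Rat CFA inflammatory pain model. Read-out was thermal hyperalgesia in the CFA-injected right paw, with the left paw as control. Test compound and the CB₂ antagonist SR-144528 (10 µmol/kg ip) were given alone and combined, with vehicle controls.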

[42] = system: Rattus norvegicus; test: Analgesic activity in rat complete Freund's adjuvant model of chronic inflammatory pain assessed as reduction in thermal hyperalgesia at 10 umol/kg, ip co-administered with CB2 antagonist SR144528; type: functional; design: scale not given: the % may be the effect or the level left; summary of the method: as §6
[43] = system: Rattus norvegicus; test: Neurotoxicity in rat assessed as decrease in spontaneous locomotory activity at 10 umol/kg, ip after 30 mins; type: toxicity, organism-based; design: scale not given: the % may be the effect or the level left; conditions: in vivo, 0.5 h
Summary of the method: (§7)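 Spontaneous horizontal locomotor activity in rats. Compound was given intraperitoneally 30 min before testing.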

[44] = system: Rattus norvegicus; test: Neurotoxicity in rat assessed as decrease in spontaneous locomotory activity at 30 umol/kg, ip after 30 mins; type: toxicity, organism-based; design: scale not given: the % may be the effect or the level left; conditions: in vivo, 0.5 h; summary of the method: as §7
[45] = system: Rattus norvegicus; test: Neurotoxicity in rat assessed as decrease in spontaneous locomotory activity at 100 umol/kg, ip after 30 mins; type: toxicity, organism-based; design: scale not given: the % may be the effect or the level left; conditions: in vivo, 0.5 h; summary of the method: as §7
[46] = biological target: T3, Cannabinoid receptor 1; test: Agonist activity at human recombinant CB1 receptor expressed in HEK293 cells assessed as inhibition of forskolin-induced cAMP production after 20 mins by ELISA; type: functional, cell-based; summary of the method: as §3
[47] = biological target: T4, Cannabinoid receptor 1; test: Agonist activity at rat recombinant CB1 receptor expressed in HEK293 cells assessed as inhibition of forskolin-induced cAMP production after 20 mins by ELISA; type: functional, cell-based; summary of the method: as §3
[48] = system: Rattus norvegicus; test: Analgesic activity in ip dosed rat spinal nerve ligation model of neuropathic pain assessed as […] administered 2 weeks post-surgery measured after 30 mins; type: functional, organism-based; summary of the method: as §5
[49] = system: Rattus norvegicus; test: Analgesic activity in ip dosed rat chronic constriction injury model of neuropathic pain assessed as reduction in mechanical allodynia administered 2 weeks post-surgery measured after 30 mins; type: functional, organism-based
[50] = system: Rattus norvegicus; test: Analgesic activity in ip dosed rat incision model of post-operative pain assessed as reduction in paw withdrawal latency administered 90 mins post-surgical incision measured after 30 mins; type: functional, organism-based
[51] = system: Rattus norvegicus; test: Analgesic activity in po dosed rat complete Freund's adjuvant model of chronic inflammatory pain assessed as latency in paw withdrawal administered 48 hrs after CFA-challenge measured after 60 mins; type: functional, organism-based
[52] = system: Rattus norvegicus; test: Neurotoxicity in ip dosed rat assessed as decrease in spontaneous locomotory activity after 30 mins; type: toxicity, organism-based; conditions: in vivo, 0.5 h; summary of the method: as §7

T1 sequence (P34972 whole entry): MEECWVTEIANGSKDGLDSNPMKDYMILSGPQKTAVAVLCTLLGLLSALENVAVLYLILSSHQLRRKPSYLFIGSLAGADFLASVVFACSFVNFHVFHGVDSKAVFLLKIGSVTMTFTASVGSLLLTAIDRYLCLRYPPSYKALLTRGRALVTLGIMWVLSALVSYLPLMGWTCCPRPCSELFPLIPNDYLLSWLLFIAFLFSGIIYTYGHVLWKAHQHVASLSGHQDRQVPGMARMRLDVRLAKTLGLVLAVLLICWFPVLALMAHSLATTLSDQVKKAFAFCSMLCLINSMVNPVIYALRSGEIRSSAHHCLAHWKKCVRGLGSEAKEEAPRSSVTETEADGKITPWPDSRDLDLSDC
T4 sequence (P20272 whole entry): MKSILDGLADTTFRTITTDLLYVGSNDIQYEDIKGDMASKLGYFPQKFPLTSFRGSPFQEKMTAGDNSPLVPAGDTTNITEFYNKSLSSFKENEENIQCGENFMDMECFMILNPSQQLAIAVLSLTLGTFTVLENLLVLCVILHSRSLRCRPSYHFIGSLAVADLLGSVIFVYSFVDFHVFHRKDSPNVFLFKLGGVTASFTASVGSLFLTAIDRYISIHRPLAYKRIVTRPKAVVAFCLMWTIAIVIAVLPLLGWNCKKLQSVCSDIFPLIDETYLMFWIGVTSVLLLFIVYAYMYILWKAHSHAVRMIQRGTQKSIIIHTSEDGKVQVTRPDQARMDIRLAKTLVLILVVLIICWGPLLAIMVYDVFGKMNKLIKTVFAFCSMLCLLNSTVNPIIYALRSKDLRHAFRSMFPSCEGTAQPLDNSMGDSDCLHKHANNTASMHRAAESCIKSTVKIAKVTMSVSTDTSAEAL
T3 sequence (P21554 whole entry): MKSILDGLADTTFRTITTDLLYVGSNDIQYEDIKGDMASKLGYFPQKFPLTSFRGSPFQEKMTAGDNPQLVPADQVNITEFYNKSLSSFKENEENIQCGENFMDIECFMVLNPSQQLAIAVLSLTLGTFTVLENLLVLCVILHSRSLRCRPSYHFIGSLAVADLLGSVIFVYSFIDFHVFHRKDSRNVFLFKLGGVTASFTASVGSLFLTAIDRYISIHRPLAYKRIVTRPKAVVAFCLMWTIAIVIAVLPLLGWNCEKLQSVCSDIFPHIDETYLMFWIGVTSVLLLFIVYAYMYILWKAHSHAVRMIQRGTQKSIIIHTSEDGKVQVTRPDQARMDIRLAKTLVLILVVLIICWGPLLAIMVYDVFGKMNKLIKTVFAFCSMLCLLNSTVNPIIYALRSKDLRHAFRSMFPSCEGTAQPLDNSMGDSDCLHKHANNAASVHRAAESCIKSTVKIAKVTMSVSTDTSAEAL

CCCNC(=O)c1c(NC(=O)C23CC4CC(CC2C4)C3)sc2c1CCOC2
pKi [1]: 7.68
pKi [2]: 7.47
pKi [3]: 5.81
pKi [4]: 6.52
pIC50 [5]: 7.15
pIC50 [6]: 5.81
Imax [7]: 79%
pIC50 [8]: 8.71
pIC50 [9]: 8.03
Imax [10]: 72%
fraction unbound [11]: 0.02
fraction unbound [12]: 0.03
remaining at 0.5 h [13]: 5%
remaining at 0.5 h [14]: 9%
Vd [15]: 8.7 L/kg
clearance [16]: 63.3 mL/min/kg
AUC [17]: 320 ng·h/mL
half-life [18]: 1.5 h
Cmax [19]: 150 ng/mL
Tmax [20]: 0.6 h
AUC [21]: 1020 ng·h/mL
half-life [22]: 6.7 h
bioavailability [23]: 96%
Cmax [24]: 39 ng/mL
Tmax [25]: 1.2 h
AUC [26]: 123 ng·h/mL
half-life [27]: 1.6 h
bioavailability [28]: 11%
Activity [29]: 8%
Activity [30]: 29%
Activity [31]: 60%
Activity [32]: 22%
Activity [33]: 55%
Activity [34]: 74%
Activity [35]: 21%
Activity [36]: 45%
Activity [37]: 24%
Activity [38]: 58%
Activity [39]: Active
Activity [40]: 74%
Activity [41]: 91%
Activity [42]: 24%
Activity [43]: 18%
Activity [44]: 50%
Activity [45]: 83%
pIC50 [46]: 5.46
pIC50 [47]: 5.85
Activity [48]: Dose-dependent effect
Activity [49]: Dose-dependent effect
Activity [50]: Dose-dependent effect
Activity [51]: Dose-dependent effect
Activity [52]: Dose-dependent effect
